Published values gathered from unrelated publications.
Each line is one published result; the experiments were not run side by side.
PDGFRA D842V: Platelet-derived growth factor receptor alpha (PDGFRA, Homo sapiens, UniProt P16234, D842V)
PDGFRA: Platelet-derived growth factor receptor alpha (PDGFRA, Homo sapiens, UniProt P16234)
PDGFRA T674I: Platelet-derived growth factor receptor alpha (PDGFRA, Homo sapiens, UniProt P16234, T674I)
PDGFRA V561D: Platelet-derived growth factor receptor alpha (PDGFRA, Homo sapiens, UniProt P16234, V561D)

Structure (SMILES) | target | assay | setting | quantity | value
Cc1cc(NC(=O)c2cccc3cc(-c4cccc5[nH]nc(N)c45)ccc23)ccc1F | PDGFRA D842V | enzyme activity, inhibitor | 0.1 µM | activity vs control | 28%
CNC(=O)Nc1ccc2c(c1)[C@@]1(CC2)OC(=O)N(CC(=O)N(Cc2ccc(F)cc2)[C@@H](C)C(F)(F)F)C1=O | PDGFRA | cell-free assay, competition with immobilised ligand | 1 µM | remaining binding | 83%
Cc1ccc(NC(=O)c2ccc(CN3CCN(C)CC3)cc2)cc1Nc1nccc(-c2cccnc2)n1 | PDGFRA | enzyme activity, inhibitor | 0.5 µM | activity vs control | 5.9%
Cc1ccc(C(=O)Nc2ccc(CN3CCN(C)CC3)c(C(F)(F)F)c2)cc1C#Cc1cnc2cccnn12 | PDGFRA | enzyme activity, inhibitor | 23.5 nM | remaining activity | 5.3%
CN(C)C(=O)Cn1cc(-c2nc([C@@](C)(c3ccc(-c4cnc(N)nc4)cc3)C3CC3)no2)cn1 | PDGFRA | cell-free assay, competition with immobilised ligand | 1 µM | remaining binding | 100%
CC(C)(C)c1nc(-c2cccc(NS(=O)(=O)c3c(F)cccc3F)c2F)c(-c2ccnc(N)n2)s1 | PDGFRA | enzyme activity, inhibitor, radiometric | 1 µM | remaining activity | 103%
CN1CCN(c2cnc3c(C4CCN(C(=O)c5ccc(OC(F)(F)F)cc5N)CC4)ncnc3c2)CC1 | PDGFRA | cell-free assay, competition with immobilised ligand | 1 µM | remaining binding | 100%
CC(C)(O)[C@H]1CC[C@H](Nc2ccc3ncc(-c4cccc(C(F)(F)F)c4)n3n2)CC1 | PDGFRA | enzyme activity, inhibitor | 1 µM | remaining activity | 44.5%
FC(F)(F)Oc1cccc(-c2cnc3ccc(-c4ccncc4)nn23)c1 | PDGFRA | enzyme activity, inhibitor, radiometric | 1 µM | activity vs control | 70%
COc1cc(Nc2cnc(C#N)c(O[C@H](C)CN(C)C)n2)ncc1-c1cnn(C)c1 | PDGFRA | enzyme activity, inhibitor, radiometric | 1 µM | remaining activity | 60%
CCc1ccccc1C(=O)Nc1n[nH]c2c(C)c(F)c(C3C(C#N)=C(C)N(C)C(C)=C3C#N)cc12 | PDGFRA | cell-free assay, competition with immobilised ligand | 1 µM | remaining binding | 100%
COc1cc(/C=C/C(=O)CC(=O)/C=C/c2ccc(O)c(OC)c2)ccc1O | PDGFRA | enzyme activity, inhibitor | 1 µM | activity vs control | 92%
COc1cc2ncnc(Nc3ccc(Oc4ccccc4)c(C)c3C)c2cc1OC | PDGFRA D842V | enzyme activity, inhibitor | 1 µM | inhibition | 3%
Cc1ccc(NC(=O)c2ccc(C)c(C(F)(F)F)c2)cc1C#Cc1nn(C2CCC(O)CC2)c2ncnc(N)c12 (stereo not drawn) | PDGFRA | cell-free assay, inhibitor | 10 µM | remaining signal | 60%
Cc1sc(C(=O)NC2COC2)cc1-n1cc(NC(=O)Nc2c(F)cccc2Cl)cn1 | PDGFRA | enzyme activity, inhibitor | 10 µM | remaining activity | 114%
N#CC1(c2ccccn2)CCN(Cc2cc(C(=O)N3CCCC3)c(=O)n3ccccc23)CC1 | PDGFRA | cell-free assay, competition with immobilised ligand | 1 µM | remaining binding | 97%
CCN(CC)c1ccc(C2=NNC(=O)CC2C)cc1[N+](=O)[O-] (stereo not drawn) | PDGFRA | enzyme activity, inhibitor | 10 µM | remaining activity | 91%
CC/C(=N\NC(=O)NCc1cccc(O)c1)c1ccc(O)c(C)c1O | PDGFRA T674I | enzyme activity, inhibitor | 0.1 µM | inhibition | -0.2%
COc1ccc2cc(OCC3(C(=O)O)CN(C(=O)c4ccc(F)cc4)C3)ccc2c1 | PDGFRA | cell-free assay, competition with immobilised ligand | 1 µM | remaining binding | 100%
Cc1cnc(NC2CCOCC2)nc1-n1cnc(C(=O)NC(CN)c2cc(F)cc(Cl)c2)c1 (stereo not drawn) | PDGFRA | enzyme activity, inhibitor, radiometric | 1 µM | remaining activity | 94%
Cc1ccc(C(=O)NCc2ccsc2)cc1C#Cc1cn(C(C)C)c2ncnc(N)c12 | PDGFRA V561D | enzyme activity, inhibitor | 1 µM | activity vs control | 1%
COc1ccc2c(c1)O[C@H](c1ccc(OC)c(OC)c1)C[C@@H]2NC(=O)C1(c2ccc3c(c2)OC(F)(F)O3)CC1 | PDGFRA | cell-free assay, competition with immobilised ligand | 1 µM | remaining binding | 87%
N#CCCc1ccc2c(c1)-c1[nH]c3ccc([N+](=O)[O-])cc3c1CC(=O)N2 | PDGFRA | cell-free assay | 0.5 µM | remaining signal | 87.4%
CCCOc1ccc(OC)c(F)c1C(=O)c1ccc(C(=O)N[C@@H]2CNC[C@H]2NC(=O)c2ccc3[nH]ncc3c2)cc1 | PDGFRA V561D | enzyme activity, inhibitor | 10 µM | remaining activity | 6%
CNC(=O)c1cc(Oc2ccc(NC(=O)Nc3ccc(Cl)c(C(F)(F)F)c3)cc2)ccn1 | PDGFRA V561D | enzyme activity, inhibitor | 10 µM | inhibition | 100%
Cc1nc(Cc2cccc(C(F)(F)F)c2)sc1-c1ccc(C(N)=O)nc1 | PDGFRA | cell-free assay, competition with immobilised ligand | 1 µM | remaining binding | 88%
O=C1NC(=O)c2cc(Nc3ccc(F)cc3)c(Nc3ccc(F)cc3)cc21 | PDGFRA | cell-free assay, inhibitor | 0.5 µM | remaining signal | 101%
COc1cc2ncnc(Nc3ccc(Oc4ccccc4)cc3C)c2cc1OC | PDGFRA | enzyme activity, inhibitor | 1 µM | inhibition | 9%
CCN(CC)CCNC(=O)c1c(C)[nH]c(/C=C2\C(=O)Nc3ccc(F)cc32)c1C | PDGFRA | cell-free assay | 0.5 µM | remaining signal | 10.9%
COc1cc(-c2cc(-c3ccc(N4CCNCC4)cc3)cnc2N)cc(OC)c1OC | PDGFRA T674I | enzyme activity, inhibitor | 1 µM | inhibition | 4%
